These results are taken from publication PMC2978887 (Calcified Tissue International, 2010).

Series [1] concerns serum calcium. Put plainly: Serum calcium pharmacodynamic response to teriparatide. Type of series: in vivo, postmenopausal women with osteoporosis. The conditions noted are these: for predose serum calcium, mean ± SE: samples 16–24 h postdose. The procedure, abridged:
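Unadjusted total serum calcium measured in all patients at baseline and 4–6 h postdose at months 1, 3, 6, 12, 18 and 24, at three laboratories using identical, cross-calibrated methods. Samples falling 16–24 h postdose served as predose values.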

The conditions of series [2]: cited from earlier work.
Series [3] deals with serum calcium. The conditions noted are these: rats; subcutaneous injections every hour for six injections; cited from earlier work.
Series [4] can be described thus: Population pharmacokinetics of teriparatide after subcutaneous injection. Type of series: in vivo, postmenopausal women with osteoporosis. The method, boiled down: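 Serum drug levels measured in a 360-patient subset at months 1, 3, 6, 12 and 18, one sample per visit within a 0–30 min, 30 min–1 h, 1–2 h, 2–3 h or 3–4 h postdose window. Serum stored at -70°C; two-site immunoradiometric assay using bead-bound capture and 125I-labelled detection antibodies to PTH 1–34. Standard curve 9.8–20,000 pg/ml; quantifiable range 50–2,000 pg/ml; accuracy and precision ±20%.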

Series [5] in a line: Adverse events commonly associated with hypercalcemia, Fracture Prevention Trial. Type of series: in vivo, postmenopausal women with osteoporosis. The note with it: teriparatide 20 μg/day; overall cohort (n = 541). The method, boiled down:
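Events typical of hypercalcemia were collected throughout the trial in women randomized to once-daily subcutaneous teriparatide or placebo. They were tabulated for the whole teriparatide cohort and for the subset whose 4–6 h postdose serum calcium exceeded 10.6 mg/dl.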

The conditions of series [6]: cited from earlier work. This is another data set of the same source.
The conditions of series [7]: cited from earlier work. This is another data set of the same source.
[8] abbreviates: daily injections of teriparatide 20 µg.
Setting [9] is: indirect-response PK–PD model, teriparatide 20 μg sc, 360 patients.
Where [10] appears, read: comparing 10th and 90th percentiles of body weight (51–80 kg), population PK.
Where [11] appears, read: female, human, serum, sc, 20 ug.

Read-outs that look alike come from different tables or passages of the source.

In the case of `CC[C@H](C)[C@H](NC(=O)[C@H](CCC(=O)O)NC(=O)[C@H](CO)NC(=O)[C@@H](NC(=O)[C@@H](N)CO)C(C)C)C(=O)N[C@@H](CCC(N)=O)C(=O)N[C@@H](CC(C)C)C(=O)N[C@@H](CCSC)C(=O)N[C@@H](Cc1cnc[nH]1)C(=O)N[C@@H](CC(N)=O)C(=O)N[C@@H](CC(C)C)C(=O)NCC(=O)N[C@@H](CCCCN)C(=O)N[C@@H](Cc1cnc[nH]1)C(=O)N[C@@H](CC(C)C)C(=O)N[C@@H](CC(N)=O)C(=O)N[C@@H](CO)C(=O)N[C@@H](CCSC)C(=O)N[C@@H](CCC(=O)O)C(=O)N[C@@H](CCCN=C(N)N)C(=O)N[C@H](C(=O)N[C@@H](CCC(=O)O)C(=O)N[C@@H](Cc1c[nH]c2ccccc12)C(=O)N[C@@H](CC(C)C)C(=O)N[C@@H](CCCN=C(N)N)C(=O)N[C@@H](CCCCN)C(=O)N[C@@H](CCCCN)C(=O)N[C@@H](CC(C)C)C(=O)N[C@@H](CCC(N)=O)C(=O)N[C@@H](CC(=O)O)C(=O)N[C@H](C(=O)N[C@@H](Cc1cnc[nH]1)C(=O)N[C@@H](CC(N)=O)C(=O)N[C@@H](Cc1ccccc1)C(=O)O)C(C)C)C(C)C` [teriparatide, recombinant human parathyroid hormone (rhPTH[1–34])], in series [1] (1 month, teriparatide 20 μg), the “predose serum calcium, mean ± SE” value turned out to be 9.19 ± 0.03 mg/dL. Besides, the “predose serum calcium, mean ± SE” value in series [1] (3 months, teriparatide 20 μg) worked out at 9.12 ± 0.08 mg/dL. Besides, the “predose serum calcium, mean ± SE” value in series [1] (6 months, teriparatide 20 μg) stood at 9.29 ± 0.03 mg/dL. Further, in series [1] (12 months, teriparatide 20 μg), the “predose serum calcium, mean ± SE” value came out at 9.40 ± 0.03 mg/dL. Also, the “predose serum calcium, mean ± SE” value in series [1] (18 months, teriparatide 20 μg) came to 9.30 ± 0.08 mg/dL. Further, the “predose serum calcium, mean ± SE” value in series [1] (24 months, teriparatide 20 μg) came out at 9.26 ± 0.05 mg/dL. Further, in series [1] (setting [8]), the “time after dosing at which serum calcium begins to increase” value is on record as “approximately 2 h” and the “time of maximum serum calcium concentration/effect after dosing” value was 4.25 h. Moreover, in series [1] (indirect-response PK–PD model, 62% CV), the “Emax, maximum calcemic response” value was 19.5%. Moreover, the “EC50, teriparatide concentration required to produce 50% of the maximum calcium effect” value in series [1] (indirect-response PK–PD model, serum teriparatide) was 0.054 ng/mL. Besides, in series [1] (setting [9]), the “Kin, zero-order production rate for change in serum calcium” value is reported as 1.1 mg/(dl · hour) and the “Kout, first-order dissipation rate for calcium response” value was 0.12 h⁻¹. Further, the “patients with a predose serum calcium >11.0 mg/dl” value in series [1] (teriparatide 20 μg) was “no”. Also, the “patients with serum calcium above the upper limit of normal (10.6 mg/dl) 4–6 h after dosing” value in series [1] (teriparatide 20 µg group, fifty patients, placebo 1.1%) is on record as 9.4%. In series [1] (teriparatide 20 µg sc daily), the “time after dosing at which serum calcium begins to decline” value is “approximately 6 h” and the “time after each dose by which serum calcium returned to predose levels” value lay in the range of 16 to 24 h. In series [1] (teriparatide 20 μg sc daily, median 21 months' treatment), the persistent hypercalcemia result is listed as “not observed”. Besides, the “patients with a predose serum calcium value >10.6 mg/dl” value in series [1] (teriparatide 20 μg, 1/223 patients) came to 0.4%. For the same molecule, in series [2], the bioavailability is listed as 95%, the half-life following injection is 60 min and the “time to peak concentration following injection” value is 30 min. In addition, the “true elimination half-life following intravenous administration” value in series [2] (intravenous) is recorded as 5 min. Further, the “sustained elevated serum calcium concentrations” value in series [3] was “sustained elevated serum calcium concentrations occurred”. The “total duration of exposure to the peptide” value in series [4] (20 μg sc once daily) is “approximately 4 h”. In addition, the “duration of exposure above basal endogenous PTH concentrations (28 pg/ml)” value in series [4] (20 μg sc, molar basis, concentration–time profile extrapolated to infinite time) was “about 4 h”. Also, in series [4] (setting [10]), the “prolongation in Tmax in heavier patients” value stood at 2.3 min and the “reduction in Cmax in heavier patients” value was found to be 26%. Moreover, in series [4] (setting [11]), the CL/F was ~1030 mL/min, the Tmax is ~30 min and the level at 3 h is < 0.05 ng/mL. The “slower rate of absorption, thigh vs abdominal wall injection” value in series [4] (population PK covariate estimate, 20 μg sc) is listed as 21%. For the same molecule, the “half-life based upon Ka (ln 2/Ka)” value in series [4] (population PK model, 20 μg sc) is 1.1 h. In addition, in series [5], the Abdominal pain is reported as 48 (8.9%) n (%), the Anorexia is on record as 8 (1.5%) n (%), the Arrhythmias was 9 (1.7%) n (%) and the Constipation is recorded as 32 (5.9%) n (%). Besides, in series [5], the Depression was 21 (3.9%) n (%), the Headache is reported as 44 (8.1%) n (%), the Hypertension is 41 (7.6%) n (%) and the Nausea was 51 (9.4%) n (%). Moreover, in series [5], the Pancreatitis was 1 (0.2%) n (%), the Peptic ulcer/gastritis is recorded as 8 (1.5%) n (%) and the Vomiting was 19 (3.5%) n (%).

Consider parathyroid hormone [PTH], for which, in series [6], the “half-life (clearance of the endogenous hormone)” value is reported as < 2 min.

Take “rhPTH(1–84): full human recombinant PTH, available for treatment of osteoporosis in some countries at a daily dose of 100 μg”: the bioavailability in series [7] is 55%. In addition, in series [7] (sc), the apparent terminal half-life is 90 to 150 min. Further, in series [7] (single-dose sc, dose range 0.02–5.0 μg/kg), the “time of first peak of serum concentration–time profile after dosing” value is 5 to 10 min.

What is called bioavailability is the share of a dose that reaches the circulation, judged against a reference dose that is usually intravenous. What is called CL/F is clearance divided by bioavailability, as obtained after extravascular dosing. For orientation: Tmax means the time from dosing to the highest level.
